Values belong to the compound of their own block, whether it stands above or below them. Square brackets hold non-standard residues; d marks the D form. Peptide text beside a SMILES is read from it. Sar = CNCC(=O)O
Experiments:
[1] = system: apical peptide transporters; assay: Apical [3H]Gly-Sar uptake; type: in vitro ADME, canine; details: dog, MDCKII-MDR1 cells (apical uptake), pH 7.4
In short: (§1)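 Cells under passage 6 were seeded at 7 × 10^4 cells/cm2 in 12-well plates and washed with DPBS pH 7.4. Apical [3H]Gly-Sar (0.5 μCi/mL in DPBS) with unlabeled Gly-Sar (5–250 μM) was incubated 15 min at 37 °C and 4 °C. Stop was ice-cold 200 mM KCl/2 mM HEPES. Lysis in 0.3 N NaOH/0.1% Triton X-100, scintillation counting, normalised to protein. Specific uptake is 37 °C minus 4 °C. Michaelis–Menten fit gave Km and Vmax; efficiency is Vmax/Km; n = 3.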

[2] = system: apical peptide transporters in MDCKII-MDR1 cells; assay: Apical [3H]Gly-Sar uptake; type: in vitro ADME, canine
In short: as §1

[3] = system: apical peptide transporters in MDCKII-wt cells; assay: Apical [3H]Gly-Sar uptake; type: in vitro ADME, canine
In short: as §1

[4] = system: basolateral peptide transporters in MDCKII-wt cells; assay: Basolateral [3H]Gly-Sar uptake; type: in vitro ADME, canine
In short: (§2)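 Cells under passage 6 were seeded at 2 × 10^5 cells/cm2 on Transwell inserts (0.4 μm pore) and dosed from the basolateral side. [3H]Gly-Sar was given with unlabeled Gly-Sar (0–250 μM) at 4 °C and 37 °C. Specific uptake is 37 °C minus 4 °C, normalised to protein and fitted to Michaelis–Menten for Km and Vmax; n = 3.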

[5] = system: apical peptide transporters in MDCKII-BCRP cells; assay: Apical [3H]Gly-Sar uptake; type: in vitro ADME, canine
In short: as §1

[6] = system: apical peptide transporters; assay: Apical [3H]Gly-Sar uptake; type: in vitro ADME, canine; details: dog, MDCKII-BCRP cells (apical uptake), pH 7.4
In short: as §1

[7] = system: apical peptide transporters; assay: Apical [3H]Gly-Sar uptake; type: in vitro ADME, canine; details: dog, MDCKII-MRP2 cells (apical uptake), pH 7.4
In short: as §1

[8] = system: apical peptide transporters in MDCKII-MRP2 cells; assay: Apical [3H]Gly-Sar uptake; type: in vitro ADME, canine
In short: as §1

[9] = Transporter-mediated transepithelial Gly-Sar transport; type: in vitro ADME, canine; details: dog; for Papp A→B at 60 min, 0.5 μCi/mL: MDCK-MDR1, AP–BL permeability; for Papp B→A at 60 min, 0.5 μCi/mL: MDCK-MDR1, BL–AP permeability
In short: (§3)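 Monolayers under passage 6 were grown on Transwell inserts (2 × 10^5 cells/cm2) and washed with DPBS pH 7.4. Apical 0.5 mL was at pH 4.0–7.4; basolateral 1.5 mL was held at pH 7.4. [3H]Gly-Sar was run AP→BL and BL→AP. Receiver samples were taken over 60 min and replaced with fresh DPBS. Transporter-mediated Papp is [3H]Gly-Sar minus [14C]mannitol passive transport; n = 4.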

[10] = as above; type: in vitro ADME, canine; details: dog, MDCK, MDCKII-wt
In short: as §3

[11] = system: basolateral peptide transporters in MDCKII-MDR1 cells; assay: Basolateral [3H]Gly-Sar uptake; type: in vitro ADME, canine; details: basolateral uptake, MDCKII-MDR1
In short: as §2

[12] = system: basolateral peptide transporters; assay: Basolateral [3H]Gly-Sar uptake; type: in vitro ADME, canine; details: dog, MDCKII-MDR1 cells on Transwell inserts (basolateral uptake), pH 7.4
In short: as §2

[13] = system: basolateral peptide transporters in MDCKII-MRP2 cells; assay: Basolateral [3H]Gly-Sar uptake; type: in vitro ADME, canine; details: basolateral uptake, MDCKII-MRP2
In short: as §2

[14] = system: basolateral peptide transporters; assay: Basolateral [3H]Gly-Sar uptake; type: in vitro ADME, canine; details: dog, MDCKII-MRP2 cells on Transwell inserts (basolateral uptake), pH 7.4
In short: as §2

[15] = Transporter-mediated transepithelial Gly-Sar transport; type: in vitro ADME, canine; details: dog
In short: as §3

[16] = as above; type: in vitro ADME, canine; details: dog, MDCKII-BCRP
In short: as §3

[17] = system: basolateral peptide transporters; assay: Basolateral [3H]Gly-Sar uptake; type: in vitro ADME, canine; details: dog, MDCKII-BCRP cells on Transwell inserts (basolateral uptake), pH 7.4
In short: as §2

[18] = system: basolateral peptide transporters in MDCKII-BCRP cells; assay: Basolateral [3H]Gly-Sar uptake; type: in vitro ADME, canine; details: basolateral uptake, MDCKII-BCRP
In short: as §2

[19] = system: apical peptide transporters (PepT1 and PepT2) in MDCKII cell lines; assay: Inhibition of apical [3H]Gly-Sar uptake by peptide transporter inhibitors; type: cell-based, canine; details: inhibitor 100 μM, pH 7.4, 37 °C, 15 min, all four MDCKII cell lines
[20] = AP–BL [14C]Mannitol permeability; type: in vitro ADME, canine; details: dog, MDCK-MDR1, pH 7.4
[21] = AP–BL [14C]Mannitol permeability; type: in vitro ADME, canine; details: dog, MDCK, pH 7.4
[22] = MDCKII-MDR1, AP chamber pH 4.0, BL pH 7.4
[23] = MDCKII-MDR1, AP chamber pH 5.0, BL pH 7.4
[24] = MDCKII-MDR1, AP chamber pH 6.0, BL pH 7.4
[25] = AP–BL permeability, AP chamber pH 4.0, BL pH 7.4
[26] = AP–BL permeability, AP chamber pH 5.0, BL pH 7.4
[27] = AP–BL permeability, AP chamber pH 6.0, BL pH 7.4
[28] = BL–AP permeability, AP chamber pH 4.0, BL pH 7.4
[29] = BL–AP permeability, AP chamber pH 5.0, BL pH 7.4
[30] = BL–AP permeability, AP chamber pH 6.0, BL pH 7.4
[31] = pH 7.4, AP–BL permeability, AP chamber pH 7.4, BL pH 7.4
[32] = pH 7.4, BL–AP permeability, AP chamber pH 7.4, BL pH 7.4

Km at 15 min [1]: 29.1 ± 3.29 µM | extracellular pH of maximal apical uptake ([3]; pH 4.0–7.4 tested, all MDCKII cell lines): 6.0 | uptake in MDCKII-wt cells in comparison with transfected cells ([3]; total apical uptake at 37 °C, pH 7.4): 3–5 fold | Km at 15 min [6]: 60.7 ± 8.56 µM | Km at 15 min [7]: 84.8 ± 18.6 µM | Papp A→B at 60 min, 0.5 μCi/mL [9, 22]: 6 ± 0.4 ×10⁻⁶ cm/s | Papp A→B at 60 min, 0.5 μCi/mL [9, 23]: 6.4 ± 0.5 ×10⁻⁶ cm/s | Papp A→B at 60 min, 0.5 μCi/mL [9, 24]: 8 ± 0.4 ×10⁻⁶ cm/s | Papp B→A at 60 min, 0.5 μCi/mL [9, 22]: 10.1 ± 1.3 ×10⁻⁶ cm/s | Papp B→A at 60 min, 0.5 μCi/mL [9, 23]: 7.6 ± 0.8 ×10⁻⁶ cm/s | Papp B→A at 60 min, 0.5 μCi/mL [9, 24]: 8.2 ± 0.5 ×10⁻⁶ cm/s | Papp A→B at 60 min, 0.5 μCi/mL [10, 25]: 13.1 ± 1.4 ×10⁻⁶ cm/s | Papp A→B at 60 min, 0.5 μCi/mL [10, 26]: 14.9 ± 2.8 ×10⁻⁶ cm/s | Papp A→B at 60 min, 0.5 μCi/mL [10, 27]: 22.2 ± 1.9 ×10⁻⁶ cm/s | Papp B→A at 60 min, 0.5 μCi/mL [10, 28]: 9.4 ± 0.4 ×10⁻⁶ cm/s | Papp B→A at 60 min, 0.5 μCi/mL [10, 29]: 6.6 ± 0.6 ×10⁻⁶ cm/s | Papp B→A at 60 min, 0.5 μCi/mL [10, 30]: 6 ± 1 ×10⁻⁶ cm/s | Papp A→B at 60 min, 0.5 μCi/mL [10, 31]: 36.7 ± 0.2 ×10⁻⁶ cm/s | Papp B→A at 60 min, 0.5 μCi/mL [10, 32]: 8 ± 0.9 ×10⁻⁶ cm/s | Km at 15 min [12]: 50.9 ± 7.86 µM | Km at 15 min [14]: 64.6 ± 4.09 µM | Papp A→B at 60 min, 0.5 μCi/mL ([15]; AP–BL permeability, MDCKII-MRP2, AP chamber pH 4.0, BL pH 7.4): 8.6 ± 1.1 ×10⁻⁶ cm/s | Papp A→B at 60 min, 0.5 μCi/mL ([15]; AP–BL permeability, MDCKII-MRP2, AP chamber pH 5.0, BL pH 7.4): 9.9 ± 0.8 ×10⁻⁶ cm/s | Papp A→B at 60 min, 0.5 μCi/mL ([15]; AP–BL permeability, MDCKII-MRP2, AP chamber pH 6.0, BL pH 7.4): 10.6 ± 0.1 ×10⁻⁶ cm/s | Papp B→A at 60 min, 0.5 μCi/mL ([15]; BL–AP permeability, MDCKII-MRP2, AP chamber pH 4.0, BL pH 7.4): 8.5 ± 0.6 ×10⁻⁶ cm/s | Papp B→A at 60 min, 0.5 μCi/mL ([15]; BL–AP permeability, MDCKII-MRP2, AP chamber pH 5.0, BL pH 7.4): 6.3 ± 0.4 ×10⁻⁶ cm/s | Papp B→A at 60 min, 0.5 μCi/mL ([15]; BL–AP permeability, MDCKII-MRP2, AP chamber pH 6.0, BL pH 7.4): 7.5 ± 0.5 ×10⁻⁶ cm/s | Papp A→B at 60 min, 0.5 μCi/mL ([15]; pH 7.4, AP–BL permeability, MDCKII-MRP2, AP chamber pH 7.4, BL pH 7.4): 17.7 ± 1.4 ×10⁻⁶ cm/s | Papp B→A at 60 min, 0.5 μCi/mL ([15]; pH 7.4, BL–AP permeability, MDCKII-MRP2, AP chamber pH 7.4, BL pH 7.4): 15.7 ± 0.6 ×10⁻⁶ cm/s | Papp A→B at 60 min, 0.5 μCi/mL [16, 25]: 7.1 ± 0.3 ×10⁻⁶ cm/s | Papp A→B at 60 min, 0.5 μCi/mL [16, 26]: 7.6 ± 1.2 ×10⁻⁶ cm/s | Papp A→B at 60 min, 0.5 μCi/mL [16, 27]: 10.7 ± 0.7 ×10⁻⁶ cm/s | Papp B→A at 60 min, 0.5 μCi/mL [16, 28]: 10.9 ± 0.7 ×10⁻⁶ cm/s | Papp B→A at 60 min, 0.5 μCi/mL [16, 29]: 6.5 ± 0.7 ×10⁻⁶ cm/s | Papp B→A at 60 min, 0.5 μCi/mL [16, 30]: 7.2 ± 0.9 ×10⁻⁶ cm/s | Papp A→B at 60 min, 0.5 μCi/mL [16, 31]: 18.6 ± 1.9 ×10⁻⁶ cm/s | Papp B→A at 60 min, 0.5 μCi/mL [16, 32]: 15.6 ± 0.1 ×10⁻⁶ cm/s | Km at 15 min [17]: 46.1 ± 2.26 µM
SMILES: CN(CC(=O)O)C(=O)CN [Gly-Sar, Glycylsarcosine] (H-Gly-[Sar]-OH)
transport efficiency relative to that in wild-type cells ([2]; apical peptide transporters, MDCKII-MDR1 vs wild-type): around 25% | Vmax ([2]; apical uptake, MDCKII-MDR1, low passage): 1.30 ± 0.36 fmol/mg protein/min | Vmax relative to that in wild-type cells ([2]; apical uptake, hMDR1-transfected vs wild-type): about 12% | Km ([3]; apical uptake, MDCKII-wt): 59.7 ± 1.1 µM | Vmax ([3]; apical uptake, MDCKII-wt): 10.76 ± 1.68 fmol/mg protein/min | Km [4]: 13.7 ± 2.22 µM | Vmax [4]: 4.45 ± 0.04 fmol/mg protein/min | transport efficiency relative to that in wild-type cells ([5]; apical peptide transporters, MDCKII-BCRP vs wild-type): ~41% | Vmax ([5]; apical uptake, MDCKII-BCRP, low passage): 4.50 ± 0.83 fmol/mg protein/min | Vmax relative to that in wild-type cells ([5]; apical uptake, hBCRP-transfected vs wild-type): ~42% | transport efficiency relative to that in wild-type cells ([8]; apical peptide transporters, MDCKII-MRP2 vs wild-type): ~30% | Vmax ([8]; apical uptake, MDCKII-MRP2, low passage): 4.62 ± 0.76 fmol/mg protein/min | Vmax relative to that in wild-type cells ([8]; apical uptake, hMRP2-transfected vs wild-type): ~43% | Vmax [11]: 8.52 ± 0.81 fmol/mg protein/min | Vmax [13]: 8.03 ± 1.78 fmol/mg protein/min | Vmax [18]: 13.07 ± 2.61 fmol/mg protein/min

SMILES: CCC(=O)O[C@@H](O[P@](=O)(CCCCc1ccccc1)CC(=O)N1C[C@H](C2CCCCC2)C[C@H]1C(=O)O)C(C)C [fosinopril, Fosinopril]
effect on apical [3H]Gly-Sar uptake compared to control [19]: significantly reduced apical Gly-Sar uptake

Papp A→B at 60 min, 0.125 µCi/mL [20]: 18.4 ± 0.9 ×10⁻⁶ cm/s | Papp A→B at 60 min, 0.125 µCi/mL [21]: 42.1 ± 0.5 ×10⁻⁶ cm/s
SMILES: OC[C@@H](O)[C@@H](O)[C@H](O)[C@H](O)CO [[^14C]Mannitol, Mannitol]

Reference: paper PMC3618282 (International journal of pharmaceutics, 2012)
